ChEMBL document CHEMBL1145972, “In vitro and in vivo characterization of 3-[2-[6-(2-tert-butoxyethoxy)pyridin-3-yl]-1H-imidazol-4-yl]benzonitrile hydrochloride salt, a potent and selective NPY5 receptor antagonist” (J Med Chem, 2003)

Experiments:
[1] = t1/2 in the plasma of male wistar rats; assay type: ADME, organism-based; settings: rat
In short: (§1)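 Male Wistar rats with jugular vein cannula, free access to food and water, given 30 mg/kg by oral gavage in 30% w/v β-cyclodextrin. Plasma, whole brain and CSF sampled over a time course (through 6–8 h); one animal per time point.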

[2] = t1/2 in the brain of male wistar rats; assay type: ADME, organism-based; settings: rat; in short: as §1
[3] = t1/2 in the CSF of male wistar rats; assay type: ADME, organism-based, Cerebrospinal fluid; settings: rat; in short: as §1
[4] = Cmax in the brain of male wistar rats; assay type: ADME, organism-based; settings: rat; in short: as §1
[5] = tmax in the plasma of male wistar rats; assay type: ADME, organism-based; settings: rat; in short: as §1
[6] = system: HMCB cell line; experiment: Inhibitory activity against calcium mobilization in NPY5 transfected human bowes melanoma cell line.; assay type: functional, cell-based
In short: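 Ca2+ mobilization read-out in human Bowes melanoma (HMCB) cells transfected with NPY5.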

[7] = target: T1, Neuropeptide Y receptor type 2 (Homo sapiens, UniProt P49146); experiment: Inhibitory activity against Neuropeptide Y receptor type 2
T1 sequence (P49146 whole entry): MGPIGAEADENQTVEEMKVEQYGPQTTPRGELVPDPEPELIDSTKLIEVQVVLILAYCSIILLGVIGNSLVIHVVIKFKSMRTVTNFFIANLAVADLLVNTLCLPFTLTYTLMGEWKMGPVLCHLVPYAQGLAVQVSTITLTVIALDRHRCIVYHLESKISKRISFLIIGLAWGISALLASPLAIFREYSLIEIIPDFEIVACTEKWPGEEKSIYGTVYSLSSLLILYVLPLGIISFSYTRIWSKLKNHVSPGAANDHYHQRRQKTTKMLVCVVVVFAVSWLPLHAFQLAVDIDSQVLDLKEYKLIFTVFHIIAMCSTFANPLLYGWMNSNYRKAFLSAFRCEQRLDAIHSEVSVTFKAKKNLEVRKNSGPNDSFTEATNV
In short: (§2)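 Cloned human chimeric NPY receptors, displacement of [125I]PYY radioligand.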

[8] = target: T2, Neuropeptide Y receptor type 5 (Rattus norvegicus, UniProt Q63634); experiment: Binding affinity to the rat Neuropeptide Y receptor type 5 was determined using [125I]- [Leu31,Pro34]PYY as radioligand
T2 sequence (Q63634 whole entry): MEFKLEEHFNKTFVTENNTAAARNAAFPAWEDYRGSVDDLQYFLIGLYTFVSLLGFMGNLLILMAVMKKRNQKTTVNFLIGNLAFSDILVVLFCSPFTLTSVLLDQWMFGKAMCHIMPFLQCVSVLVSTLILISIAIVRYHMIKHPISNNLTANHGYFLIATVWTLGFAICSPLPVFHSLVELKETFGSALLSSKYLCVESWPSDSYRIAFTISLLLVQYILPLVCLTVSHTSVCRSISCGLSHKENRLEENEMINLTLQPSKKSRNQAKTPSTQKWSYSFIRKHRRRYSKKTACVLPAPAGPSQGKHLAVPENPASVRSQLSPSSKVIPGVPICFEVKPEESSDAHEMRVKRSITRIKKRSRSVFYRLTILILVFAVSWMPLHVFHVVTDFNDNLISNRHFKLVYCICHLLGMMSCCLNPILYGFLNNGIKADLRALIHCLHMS
In short: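 Whole rat brain membranes; radioligand [125I][Leu31,Pro34]PYY, with 1 μM BIBP3226 present to block NPY-1 receptors.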

[9] = target: T3, Neuropeptide Y receptor type 1 (Homo sapiens, UniProt P25929); experiment: Inhibitory activity against Neuropeptide Y receptor type 1; in short: as §2
T3 sequence (P25929 whole entry): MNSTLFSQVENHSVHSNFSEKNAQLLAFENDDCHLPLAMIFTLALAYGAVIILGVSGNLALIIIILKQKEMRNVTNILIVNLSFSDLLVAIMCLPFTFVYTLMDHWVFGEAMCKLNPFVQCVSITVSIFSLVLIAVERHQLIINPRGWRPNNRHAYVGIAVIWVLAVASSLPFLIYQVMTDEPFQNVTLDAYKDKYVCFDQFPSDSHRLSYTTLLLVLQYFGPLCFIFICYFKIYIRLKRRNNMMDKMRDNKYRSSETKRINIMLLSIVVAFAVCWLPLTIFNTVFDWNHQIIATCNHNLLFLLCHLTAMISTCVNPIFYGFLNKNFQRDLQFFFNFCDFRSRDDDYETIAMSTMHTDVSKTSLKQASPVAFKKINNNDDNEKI

[10] = tmax in the brain of male wistar rats; assay type: ADME, organism-based; settings: rat; in short: as §1
[11] = target: T4, Neuropeptide Y receptor type 5 (Homo sapiens, UniProt Q15761); experiment: Binding affinity to the human Neuropeptide Y receptor type 5 was determined using [125I]- [PYY] as radioligand
T4 sequence (Q15761 whole entry): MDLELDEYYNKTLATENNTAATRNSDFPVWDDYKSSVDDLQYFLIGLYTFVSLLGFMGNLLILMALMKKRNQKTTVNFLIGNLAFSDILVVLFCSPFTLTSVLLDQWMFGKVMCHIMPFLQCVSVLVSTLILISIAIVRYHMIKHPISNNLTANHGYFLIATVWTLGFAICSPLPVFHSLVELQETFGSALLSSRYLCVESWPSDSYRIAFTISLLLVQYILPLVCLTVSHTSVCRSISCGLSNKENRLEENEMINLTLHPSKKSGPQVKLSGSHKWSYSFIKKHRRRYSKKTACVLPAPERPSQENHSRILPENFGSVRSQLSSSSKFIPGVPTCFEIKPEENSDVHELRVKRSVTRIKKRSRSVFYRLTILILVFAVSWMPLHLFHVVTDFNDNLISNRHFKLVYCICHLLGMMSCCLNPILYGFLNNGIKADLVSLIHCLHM
In short: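 Radioligand displacement binding on cloned human chimeric NPY5 receptors, with [125I]PYY as the labelled ligand.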

[12] = tmax in the CSF of male wistar rats; assay type: ADME, organism-based, Cerebrospinal fluid; settings: rat; in short: as §1
[13] = Cmax in the CSF of male wistar rats; assay type: ADME, organism-based, Cerebrospinal fluid; settings: rat; in short: as §1
[14] = Cmax in the plasma of male wistar rats; assay type: ADME, organism-based; settings: rat; in short: as §1

half-life [1]: 66 min | half-life [2]: 66 min | half-life [3]: 96 min | Cmax [4]: 8.55 µM | Tmax [5]: 30 min | IC50 [6]: 0.4 nM | IC50 [7]: > 1000 nM | Ki [8]: 1.7 nM | IC50 [9]: > 1000 nM | Tmax [10]: 30 min | Ki [11]: 1.2 nM | Tmax [12]: 30 min | Cmax [13]: 213 nM | Cmax [14]: 4.42 µM
SMILES: CC(C)(C)OCCOc1ccc(-c2nc(-c3cccc(C#N)c3)c[nH]2)cn1
